# From ChEMBL document CHEMBL5042498, “Development of 3-(4-Chlorophenyl)-1-(phenethyl)urea Analogues as Allosteric Modulators of the Cannabinoid Type-1 Receptor: RTICBM-189 is Brain Penetrant and Attenuates Reinstatement of Cocaine-Seeking Behavior” (J Med Chem, 2022)
# Active and inactive are the calls of the source. No cut-off for these calls is given here.
# Experiments:
# [1] = Metabolic stability in rat liver microsomes assessed as half life in presence of NADPH measured upto 45 mins by LC-MS/MS analysis; assay type: ADME, Microsome; details: 0.75 h
# Summary of the method: (§1)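 Rat liver microsomes (0.5 mg/mL protein) in 100 mM potassium phosphate, pH 7.4, at 37 °C with 1 mM NADPH. Samples were taken at 0, 5, 15, 30 and 45 min, quenched with acetonitrile and analysed by LC/MS/MS. Half-life and clearance were derived from two independent experiments in duplicate.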
# [2] = Toxicity in Sprague-Dawley rat assessed as reduction in locomotion at 10 mg/kg, ip; assay type: organism-based; details: in vivo
# Summary of the method: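 Rats received 10 mg/kg i.p. compound or vehicle 15 min before being placed in locomotion chambers, after at least three days of handling. Locomotor activity was recorded for 30 min and analysed by two-way ANOVA.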
# [3] = Tmax in Sprague-Dawley rat plasma at 10 mg/kg, ip measured upto 24 hrs post dose by LC-MS/MS analysis
# [4] = AUC infinity in Sprague-Dawley rat brain 10 mg/kg, ip measured upto 24 hrs post dose by LC-MS/MS analysis
# [5] = Metabolic stability in rat liver microsomes assessed as clearance in presence of NADPH measured upto 45 mins by LC-MS/MS analysis; assay type: ADME, Microsome; details: 0.75 h; summary of the method: as §1
# [6] = Tmax in Sprague-Dawley rat brain at 10 mg/kg, ip measured upto 24 hrs post dose by LC-MS/MS analysis
# [7] = Plasma protein binding in rat; assay type: ADME, cell-free
# [8] = Apparent permeability across basolateral to apical side in MDCK-MDR1 cells at 10 uM measured upto 90 mins by LC-MS/MS analysis; assay type: ADME, cell-based, Canis lupus familiaris; details: dog, mdck-mdr1, 1.5 h
# Summary of the method: (§2)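 MDCK-MDR1 cells (passage 5) were grown 3 days on polycarbonate Transwell supports and equilibrated 30 min at 37 °C in HBSS with 10 mM HEPES and 0.25% BSA, pH 7.4, before TEER was measured. Test article at 10 μM was placed in the donor chamber (apical or basolateral), with light agitation at 37 °C. Receiver samples were taken at 30, 60 and 90 min and analysed by LC-MS/MS. Papp = (dQ/dt)/(A·Ci·60). References were atenolol, propranolol and digoxin.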
# Rattus norvegicus = experiment: Attenuation of cocaine reinstatement in 7 day cocaine treated Sprague-Dawley rat assessed as reduction in cocaine seeking behaviour at 10 mg/kg, ip treated for 10 mins prior to administration of cocaine priming injection; assay type: functional, organism-based
# Summary of the method: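 Male Sprague-Dawley rats (280-300 g) with jugular catheters self-administered cocaine (0.75 mg/kg/inf, FR1 raised to FR5) in 2-h sessions for 14 days, then underwent 7 days of extinction. On the test day, compound (10 mg/kg) or vehicle was given 10 min before a priming cocaine injection (10 mg/kg i.p.), and lever responding was measured.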
# [9] = Cmax in Sprague-Dawley rat plasma at 10 mg/kg, ip measured upto 24 hrs post dose by LC-MS/MS analysis
# [10] = Aqueous solubility of compound; assay type: physicochemical; details: buffer
# [11] = Cmax in Sprague-Dawley rat brain at 10 mg/kg, ip measured upto 24 hrs post dose by LC-MS/MS analysis
# Cannabinoid receptor 1 [12] = target: T1, Cannabinoid receptor 1 (Homo sapiens, UniProt P21554); experiment: Allosteric antagonist activity against human CB1 receptor expressed in HEK293 cells membrane measured after 60 mins by [35S]GTPgammaS binding assay; assay type: functional, cell membranes
# Summary of the method: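 Membranes from HEK293 cells expressing hCB1 are used in assay buffer (50 mM Tris, 3 mM MgCl2, 0.2 mM EGTA, 100 mM NaCl, 1 mg/ml BSA, pH 7.4). They are preincubated 10 min, then incubated 60 min at 30 °C with 30 μM GDP, 0.1 nM [35S]GTPγS, 100 nM CP55,940 and serially diluted compound (0.1% DMSO final). Nonspecific binding is set with 30 μM unlabeled GTPγS. Reactions are filtered. Data are normalized to CP55,940 alone and fitted by 3-parameter regression; mean of ≥3 experiments in duplicate.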
# [13] = target: Cannabinoid receptor 2 (Homo sapiens) (UniProt P34972); experiment: Antagonist activity at human CB2 receptor CP55940-stimulated calcium mobilization incubated for 15 mins FLIPR assay; assay type: functional; set-up: concentration or dose not given beside the values
# Summary of the method: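 CB2 antagonist screen in human CB2 CHO-RD-HGA16 cells loaded with Calcium 5 dye. Cells were pretreated 15 min at 37 °C with the test compound at a single concentration (10 μM), then challenged with CP55,940 at its EC80 during the FLIPR read (90 s, 485/525 nm). Response is expressed as % inhibition of the CP55,940 EC80 signal.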
# [14] = AUC infinity in Sprague-Dawley rat plasma 10 mg/kg, ip measured upto 24 hrs post dose by LC-MS/MS analysis
# [15] = target: Cannabinoid receptor 2 (Homo sapiens) (UniProt P34972); experiment: Agonist activity at human CB2 receptor CP55940-stimulated calcium mobilization at 10 uM incubated for 15 mins FLIPR assay relative to control; assay type: functional
# Summary of the method: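 CB2 agonist screen in CHO-RD-HGA16 cells stably expressing human CB2, loaded with Calcium 5 dye for 45 min at 37 °C. Cells were pretreated 15 min with vehicle, then the test compound was added at a single concentration. Fluorescence was read on FLIPR every 1 s for 90 s (485/525 nm). Response is expressed as % of CP55,940 Emax.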
# [16] = Elimination half life in Sprague-Dawley rat plasma 10 mg/kg, ip measured upto 24 hrs post dose by LC-MS/MS analysis
# Cannabinoid receptor 1 [17] = target: T1, Cannabinoid receptor 1; experiment: Antagonist activity at N-terminal tagged human CB1 receptor transfected with HEK293 cells assessed as forskolin-stimulated cAMP level in presence of CP55940 by BRET assay; assay type: functional, cell-based
# Summary of the method: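 HEK293 cells stably expressing hCB1 (3HA-tagged at Otago, untagged at RTI) are transiently transfected with the CAMYEL BRET cAMP sensor. Cells are serum-starved 30 min and given 5 μM coelenterazine H final. Compound dilutions are added together with 5 μM forskolin and 1 μM CP55,940. BRET (460/535) is read for about 20 min at 37 °C.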
# [18] = Apparent permeability across apical to basolateral side in MDCK-MDR1 cells at 10 uM measured upto 90 mins by LC-MS/MS analysis; assay type: ADME, cell-based, Canis lupus familiaris; details: dog, mdck-mdr1, 1.5 h; summary of the method: as §2
# Cannabinoid receptor 1 [19] = target: T1, Cannabinoid receptor 1; experiment: Allosteric antagonist activity at human CB1 receptor expressed in CHO-RD-HGA16 cells overexpressing Galpha16 assessed as inhibition of CP55940-stimulated calcium mobilization incubated for 15 mins FLIPR assay; assay type: functional, cell-based
# [20] = Clearance in Sprague-Dawley rat plasma at 10 mg/kg, ip measured upto 24 hrs post dose by LC-MS/MS analysis
# T1 sequence (P21554 whole entry): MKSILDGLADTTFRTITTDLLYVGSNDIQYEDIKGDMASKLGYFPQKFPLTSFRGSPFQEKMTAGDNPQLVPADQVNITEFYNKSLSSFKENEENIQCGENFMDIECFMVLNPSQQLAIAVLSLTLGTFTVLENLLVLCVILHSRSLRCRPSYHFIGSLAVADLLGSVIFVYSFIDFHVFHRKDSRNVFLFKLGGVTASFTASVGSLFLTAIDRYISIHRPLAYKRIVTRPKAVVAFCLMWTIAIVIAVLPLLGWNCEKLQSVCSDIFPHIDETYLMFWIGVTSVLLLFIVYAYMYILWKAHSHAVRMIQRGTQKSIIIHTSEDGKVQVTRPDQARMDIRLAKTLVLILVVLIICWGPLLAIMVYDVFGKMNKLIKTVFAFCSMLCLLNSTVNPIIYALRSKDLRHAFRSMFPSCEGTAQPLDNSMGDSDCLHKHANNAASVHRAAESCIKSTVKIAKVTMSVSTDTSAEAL
# Chain of Cannabinoid receptor 2 (Homo sapiens) (P34972 whole entry): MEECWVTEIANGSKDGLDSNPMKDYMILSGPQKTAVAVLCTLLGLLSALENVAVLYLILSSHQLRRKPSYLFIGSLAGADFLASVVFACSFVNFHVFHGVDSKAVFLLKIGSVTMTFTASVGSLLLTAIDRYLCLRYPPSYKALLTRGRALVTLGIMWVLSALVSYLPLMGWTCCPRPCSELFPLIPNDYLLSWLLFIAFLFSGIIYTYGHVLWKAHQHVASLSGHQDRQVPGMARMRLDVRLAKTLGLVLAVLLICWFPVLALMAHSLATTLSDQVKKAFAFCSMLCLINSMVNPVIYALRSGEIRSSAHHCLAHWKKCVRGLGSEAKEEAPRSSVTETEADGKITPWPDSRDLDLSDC
compound,measurement,setting,value
O=C(NCCc1cccc(Cl)c1)Nc1ccc(Cl)cc1,t1/2,[1],14.9 min
same,Activity,[2],Non-Toxic
same,Tmax,[3],24 min
same,AUC(0-inf),[4],1440 ng·h/mL
same,CLH,[5],99.3 µL/min/mg
same,Tmax,[6],24 min
same,PPB,[7],99.6%
same,Papp,[8],21.3 10^-6 cm/s
same,Activity,Rattus norvegicus,Active
same,Cmax,[9],288 ng/mL
same,solubility,[10],< 1 µM
same,Cmax,[11],595 ng/mL
same,IC50,Cannabinoid receptor 1 [12],5.13 µM
same,Activity,[13],< 35%
same,AUC(0-inf),[14],715 ng·h/mL
same,Emax,[15],< 20%
same,half-life,[16],37.8 min
same,IC50,Cannabinoid receptor 1 [17],1.51 µM
same,Papp,[18],19.2 10^-6 cm/s
same,IC50,Cannabinoid receptor 1 [19],0.0288 µM
same,CL/F,[20],241 mL/min/kg
